Data published in ChEMBL document CHEMBL1914438, “Synthesis and biological activity of novel N-cycloalkyl-(cycloalkylaryl)-2-[(3-R-2-oxo-2H-[1,2,4]triazino[2,3-c]quinazoline-6-yl)thio]acetamides” (2011).
Activity calls are given as the source filed them. The calls are words filed in the database; no cut-off is given here.

Legend:
[1] = system: Photobacterium leiognathi; assay: Antibacterial activity against Photobacterium leiognathi Sh1 at 0.1 to 0.25 ug/mL; assay type: functional, organism-based
[2] = system: Photobacterium leiognathi; assay: Antibacterial activity against Photobacterium leiognathi Sh1 assessed as inhibition of bacterial luminescence at 0.025 mg/mL after 10 mins by bioluminometry-based chronic action test; assay type: functional; set-up: scale not given: the % may be the effect or the level left
Summary of the method: (§1)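 Chronic (growth plus luminescence) test with P. leiognathi Sh1 at 10^5 cells/mL in chloride solution, compounds added in DMSO. After 10 min at 25 °C, growth medium added at 1:50 and the mix incubated 16–18 h at 30 °C. Luminescence then measured by bioluminometer as % of untreated control. Tetracycline reference.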

[3] = system: Photobacterium leiognathi; assay: Antibacterial activity against Photobacterium leiognathi Sh1 assessed as inhibition of bacterial luminescence at 0.1 mg/mL after 10 mins by bioluminometry-based chronic action test; assay type: functional; set-up: scale not given: the % may be the effect or the level left; summary of the method: as §1
[4] = system: Mycobacterium; assay: Antibacterial activity against Mycobacterium luteum at 1 to 5 mg/mL after 24 hrs by stiff-plate agar-diffusion method; assay type: functional, organism-based
Summary of the method: (§2)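 Agar diffusion (stiff plate) with test substances at 5 mg/mL in grooves, allowed to diffuse into nutrient agar; inoculum 10^9 c.f.u./mL; bacteria incubated 24 h at 35 °C. Read-out: inhibition zone diameter (not sensitive 11–15 mm, sensitive 16–25 mm, highly sensitive >25 mm). Vancomycin and oxacillin as standards; three repeats.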

[5] = system: Photobacterium leiognathi; assay: Antibacterial activity against Photobacterium leiognathi Sh1 assessed as inhibition of bacterial luminescence at 0.025 mg/mL after 10 mins by bioluminometry-based acute action test; assay type: functional; set-up: scale not given: the % may be the effect or the level left
Summary of the method: (§3)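 Marine P. leiognathi Sh1 (Azov Sea shrimp isolate) diluted in chloride solution to 10^5 cells/mL; compounds suspended in DMSO mixed with 1 mL bacterial suspension. Acute test: 10 min at 25 °C, then bioluminescence measured by bioluminometer as % of compound-free control. Tetracycline reference.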

[6] = system: Photobacterium leiognathi; assay: Antibacterial activity against Photobacterium leiognathi Sh1 assessed as inhibition of bacterial luminescence at 0.1 mg/mL after 10 mins by bioluminometry-based acute action test; assay type: functional; set-up: scale not given: the % may be the effect or the level left; summary of the method: as §3
[7] = system: Photobacterium leiognathi; assay: Antibacterial activity against Photobacterium leiognathi Sh1 assessed as inhibition of bacterial luminescence at 0.25 mg/mL after 10 mins by bioluminometry-based acute action test; assay type: functional; set-up: scale not given: the % may be the effect or the level left; summary of the method: as §3
[8] = system: Staphylococcus aureus; assay: Antibacterial activity against Staphylococcus aureus at 1 to 5 mg/mL after 24 hrs by stiff-plate agar-diffusion method; assay type: functional, organism-based; summary of the method: as §2
[9] = system: Yamadazyma tenuis; assay: Antifungal activity against Candida tenuis at 1 to 5 mg/mL after 48 to 72 hrs by stiff-plate agar-diffusion method; assay type: functional, organism-based
Summary of the method: (§4)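 Fungal plates run by stiff-plate agar diffusion, substances applied to grooves at 5 mg/mL; 10^9 c.f.u./mL cells; incubation 48–72 h at 28–30 °C. Inhibition zone diameter scored (11–15 mm not sensitive, 16–25 mm sensitive, >25 mm highly sensitive). Nystatin standard; experiments done three times.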

[10] = system: Photobacterium leiognathi; assay: Antibacterial activity against Photobacterium leiognathi Sh1 assessed as inhibition of bacterial luminescence at 0.25 mg/mL after 10 mins by bioluminometry-based chronic action test; assay type: functional; set-up: scale not given: the % may be the effect or the level left; summary of the method: as §1
[11] = system: Aspergillus niger; assay: Antifungal activity against Aspergillus niger at 1 to 5 mg/mL after 48 to 72 hrs by stiff-plate agar-diffusion method; assay type: functional, organism-based; summary of the method: as §4
[12] = system: Escherichia coli; assay: Antibacterial activity against Escherichia coli at 1 to 5 mg/mL after 24 hrs by stiff-plate agar-diffusion method; assay type: functional, organism-based; summary of the method: as §2
[13] = system: CAKI-1; assay: Cytotoxicity against human Caki1 cells assessed as cell growth at 10^-5 M after 48 hrs by SRB assay; assay type: functional; conditions: CAKI-1, 48 h, read-out: Activity
Summary of the method: (§5)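 NCI 60-cell-line one-dose primary screen: cells inoculated and preincubated 24–48 h, then test agent added at a single 10^-5 M concentration for a further 48 h. Endpoint is sulforhodamine B protein staining read spectrophotometrically. Reported as percent growth relative to untreated control cells.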

[14] = system: UO-31; assay: Cytotoxicity against human UO31 cells assessed as cell growth at 10^-5 M after 48 hrs by SRB assay; assay type: functional; conditions: UO-31, 48 h, read-out: Activity
Summary of the method: (§6)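 NCI human tumor cell line panel from nine cancer types. Each line was inoculated and preincubated 24–48 h, then exposed to a single concentration (10^-5 M) for 48 h. Growth was read by sulforhodamine B protein staining, measured spectrophotometrically. Value reported as percent growth of treated cells relative to untreated controls.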

[15] = system: SNB-75; assay: Cytotoxicity against human SNB75 cells assessed as cell growth at 10^-5 M after 48 hrs by SRB assay; assay type: functional; conditions: SNB-75, 48 h, read-out: Activity; summary of the method: as §6
[16] = system: PC-3; assay: Cytotoxicity against human PC3 cells assessed as cell growth at 10^-5 M after 48 hrs by SRB assay; assay type: functional; conditions: PC-3, 48 h, read-out: Activity; summary of the method: as §6
[17] = system: CCRF-CEM; assay: Cytotoxicity against human CCRF-CEM cells assessed as cell growth at 10^-5 M after 48 hrs by SRB assay; assay type: functional; conditions: read-out: Activity; summary of the method: as §5
[18] = in the assay text read “after 16 to 18 hrs” for “after 10 mins”

Structure (SMILES)	Activity [1]	Activity [2]	Activity [3]	Activity [4]	Activity [5]	Activity [6]	Activity [7]	Activity [8]	Activity [9]	Activity [10]	Activity [11]	Activity [12]	Activity [2, 18]	growth at 10 µM [13]	Activity [3, 18]	growth at 10 µM [14]	growth at 10 µM [15]	growth at 10 µM [16]	growth at 10 µM [17]	Activity [10, 18]
Cc1n[nH]c(-c2ccccc2N)nc1=O	Active	–	–	–	–	–	–	–	–	–	–	–	–	–	–	–	–	–	–	–
O=C(CSc1nc2ccccc2c2nc(=O)c(-c3ccccc3)nn12)Nc1ccc(C23CC4CC(CC(C4)C2)C3)cc1	–	118.75%	111.25%	inactive	102.94%	80.88%	54.41%	inactive	inactive	66.25%	inactive	inactive	–	–	–	–	–	–	–	–
O=C(CSc1nc2ccccc2c2nc(=O)c(-c3ccccc3)nn12)NC12CC3CC(CC(C3)C1)C2	–	97.14%	85.71%	inactive	86.96%	80.43%	56.52%	inactive	inactive	78.57%	inactive	inactive	–	–	–	–	–	–	–	–
Cc1ccc(-c2nn3c(SCC(=O)Nc4ccc(C56CC7CC(CC(C7)C5)C6)cc4)nc4ccccc4c3nc2=O)cc1	–	170%	140%	inactive	84.62%	96.15%	50%	inactive	inactive	16%	inactive	inactive	–	–	–	–	–	–	–	–
Cc1nn2c(SCC(=O)O)nc3ccccc3c2nc1=O	–	–	–	inactive	66.7%	0%	0%	inactive	inactive	–	inactive	inactive	36.4%	96%	61.5%	87.1%	83.5%	84.5%	93.3%	0%
CCC1C2CCC(C2)C1NC(=O)CSc1nc2ccccc2c2nc(=O)c(C)nn12 (stereo not drawn)	–	–	–	inactive	91.67%	104.17%	62.5%	inactive	inactive	–	inactive	inactive	90.28%	–	93.06%	–	–	–	–	86.11%
Cc1nn2c(SCC(=O)NC34CC5CC(CC(C5)C3)C4)nc3ccccc3c2nc1=O	–	25%	1.88%	inactive	36%	0%	0%	inactive	inactive	0%	inactive	inactive	–	–	–	–	–	–	–	–
CN(C)[C@@H]1C(O)=C(C(N)=O)C(=O)[C@@]2(O)C(O)=C3C(=O)c4c(O)cccc4[C@@](C)(O)[C@H]3C[C@@H]12 [TETRACYCLINE]	–	–	–	–	80.7%	9.1%	0%	–	–	–	–	–	0%	–	0%	–	–	–	–	0%
